Measured values: ChEMBL document CHEMBL2150942, “Synthesis and antibacterial activity of novel 1,3-diphenyl-1H-pyrazoles functionalized with phenylalanine-derived rhodanines” (Eur J Med Chem, 2012)
Values after ≈ are worked out from the molar mass of the structure shown.

How the values were obtained:
Escherichia coli [1] = test: Antibacterial activity against Escherichia coli CCARM 1356 after 20 hrs by two fold serial dilution assay; assay type: functional; conditions: CCARM 1356, 20 h
Staphylococcus aureus [2] = test: Antibacterial activity against quinolone-resistant Staphylococcus aureus CCARM 3505 after 20 hrs by two fold serial dilution assay; assay type: functional; conditions: CCARM 3505, 20 h
Escherichia coli [3] = test: Antibacterial activity against Escherichia coli CCARM 1924 after 20 hrs by two fold serial dilution assay; assay type: functional; conditions: CCARM 1924, 20 h
Staphylococcus aureus [4] = test: Antibacterial activity against Staphylococcus aureus KCTC 503 after 20 hrs by two fold serial dilution assay; assay type: functional; conditions: KCTC 503, 20 h
Staphylococcus aureus [5] = test: Antibacterial activity against methicillin-resistant Staphylococcus aureus CCARM 3506 after 20 hrs by two fold serial dilution assay; assay type: functional; conditions: CCARM 3506, 20 h
Staphylococcus aureus [6] = test: Antibacterial activity against methicillin-resistant Staphylococcus aureus CCARM 3167 after 20 hrs by two fold serial dilution assay; assay type: functional; conditions: CCARM 3167, 20 h
Staphylococcus aureus [7] = test: Antibacterial activity against Staphylococcus aureus RN4220 after 20 hrs by two fold serial dilution assay; assay type: functional; conditions: RN4220, 20 h
Staphylococcus aureus [8] = test: Antibacterial activity against quinolone-resistant Staphylococcus aureus CCARM 3519 after 20 hrs by two fold serial dilution assay; assay type: functional; conditions: CCARM 3519, 20 h
Staphylococcus aureus [9] = test: Ratio of norfloxacin MIC to compound MIC for methicillin-resistant Staphylococcus aureus CCARM 3167; assay type: functional
Staphylococcus aureus [10] = test: Ratio of norfloxacin MIC to compound MIC for methicillin-resistant Staphylococcus aureus CCARM 3506; assay type: functional
HeLa [11] = test: Cytotoxicity against human HeLa cells assessed as decrease in cell viability at 1 ug/mL after 48 hrs by MTT assay; assay type: cell-based
In short: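 HeLa cells (DMEM, 10% FBS, antibiotics, 37 °C, 5% CO₂) were seeded at about 1 × 10⁴ cells/well, left overnight, then exposed to compound for 48 h. Viability was read by MTT (5 mg/ml stock, 4 h), with formazan dissolved in DMSO and absorbance taken at 570 nm. Assay performed four times.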

HeLa [12] = test: Cytotoxicity against human HeLa cells after 48 hrs by MTT assay; assay type: cell-based
In short: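 HeLa cells grown in DMEM with 10% FBS and penicillin-streptomycin at 37 °C in 5% CO₂, passaged three times. About 1 × 10⁴ cells/well were seeded and attached overnight, then given a range of compound concentrations for 48 h. MTT (5 mg/ml stock) was added for 4 h, formazan dissolved in DMSO, and OD read at 570 nm. Run four times; IC50 was the concentration giving 50% growth inhibition.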

| SMILES | MIC (Escherichia coli [1]) | MIC (Staphylococcus aureus [2]) | MIC (Escherichia coli [3]) | MIC (Staphylococcus aureus [4]) | MIC (Staphylococcus aureus [5]) | MIC (Staphylococcus aureus [6]) | MIC (Staphylococcus aureus [7]) | MIC (Staphylococcus aureus [8]) | Ratio (Staphylococcus aureus [9]) | Ratio (Staphylococcus aureus [10]) | Activity (HeLa [11]) | IC50 (HeLa [12]) |
| --- | --- | --- | --- | --- | --- | --- | --- | --- | --- | --- | --- | --- |
| O=C(O)[C@@H](Cc1ccccc1)N1C(=O)/C(=C/c2cn(-c3ccccc3)nc2-c2ccc(Cl)cc2)SC1=S | > 64 µg/mL | 2 µg/mL (≈ 3.66 µM) | > 64 µg/mL | 2 µg/mL (≈ 3.66 µM) | 2 µg/mL (≈ 3.66 µM) | 2 µg/mL (≈ 3.66 µM) | 2 µg/mL (≈ 3.66 µM) | 2 µg/mL (≈ 3.66 µM) | – | – | – | – |
| O=C(O)[C@@H](Cc1ccccc1)N1C(=O)/C(=C/c2cn(-c3ccccc3)nc2-c2ccc(Cl)cc2Cl)SC1=S | > 64 µg/mL | 2 µg/mL (≈ 3.45 µM) | > 64 µg/mL | 2 µg/mL (≈ 3.45 µM) | 1 µg/mL (≈ 1.72 µM) | 1 µg/mL (≈ 1.72 µM) | 2 µg/mL (≈ 3.45 µM) | 1 µg/mL (≈ 1.72 µM) | 8 | 4 | – | – |
| Cc1ccc(-c2nn(-c3ccccc3)cc2/C=C2\SC(=S)N([C@H](Cc3ccccc3)C(=O)O)C2=O)c(C)c1 | > 64 µg/mL | 2 µg/mL (≈ 3.71 µM) | > 64 µg/mL | 2 µg/mL (≈ 3.71 µM) | 2 µg/mL (≈ 3.71 µM) | 2 µg/mL (≈ 3.71 µM) | 2 µg/mL (≈ 3.71 µM) | 1 µg/mL (≈ 1.85 µM) | – | – | – | – |
| Cc1ccc(-c2nn(-c3ccccc3)cc2/C=C2\SC(=S)N([C@H](Cc3ccccc3)C(=O)O)C2=O)cc1 | > 64 µg/mL | 1 µg/mL (≈ 1.9 µM) | > 64 µg/mL | 1 µg/mL (≈ 1.9 µM) | 1 µg/mL (≈ 1.9 µM) | 1 µg/mL (≈ 1.9 µM) | 2 µg/mL (≈ 3.8 µM) | 1 µg/mL (≈ 1.9 µM) | 8 | 4 | Non-toxic | 20.2 µg/mL (≈ 38.4 µM) |
| O=C(O)[C@@H](Cc1ccccc1)N1C(=O)/C(=C/c2cn(-c3ccccc3)nc2-c2ccccc2)SC1=S | > 64 µg/mL | 4 µg/mL (≈ 7.82 µM) | > 64 µg/mL | 8 µg/mL (≈ 15.6 µM) | 4 µg/mL (≈ 7.82 µM) | 4 µg/mL (≈ 7.82 µM) | 2 µg/mL (≈ 3.91 µM) | 4 µg/mL (≈ 7.82 µM) | – | – | – | – |
| O=C(O)[C@@H](Cc1ccccc1)N1C(=O)/C(=C/c2cn(-c3ccccc3)nc2-c2cccc(Br)c2)SC1=S | > 64 µg/mL | 4 µg/mL (≈ 6.77 µM) | > 64 µg/mL | 8 µg/mL (≈ 13.5 µM) | 4 µg/mL (≈ 6.77 µM) | 4 µg/mL (≈ 6.77 µM) | 2 µg/mL (≈ 3.39 µM) | 4 µg/mL (≈ 6.77 µM) | – | – | – | – |
| O=C(O)[C@@H](Cc1ccccc1)N1C(=O)/C(=C/c2cn(-c3ccccc3)nc2-c2ccc(F)cc2)SC1=S | > 64 µg/mL | 1 µg/mL (≈ 1.89 µM) | > 64 µg/mL | 16 µg/mL (≈ 30.2 µM) | 1 µg/mL (≈ 1.89 µM) | 1 µg/mL (≈ 1.89 µM) | 4 µg/mL (≈ 7.55 µM) | 1 µg/mL (≈ 1.89 µM) | 8 | 4 | – | – |
| O=C(O)[C@@H](Cc1ccccc1)N1C(=O)/C(=C/c2cn(-c3ccccc3)nc2-c2ccc(Br)cc2)SC1=S | > 64 µg/mL | 1 µg/mL (≈ 1.69 µM) | > 64 µg/mL | 16 µg/mL (≈ 27.1 µM) | 1 µg/mL (≈ 1.69 µM) | 1 µg/mL (≈ 1.69 µM) | 4 µg/mL (≈ 6.77 µM) | 16 µg/mL (≈ 27.1 µM) | 8 | 4 | – | – |
| O=C(O)[C@@H](Cc1ccccc1)N1C(=O)/C(=C/c2cn(-c3ccccc3)nc2-c2ccc3ccccc3c2)SC1=S | > 64 µg/mL | 16 µg/mL (≈ 28.5 µM) | > 64 µg/mL | 16 µg/mL (≈ 28.5 µM) | 16 µg/mL (≈ 28.5 µM) | 16 µg/mL (≈ 28.5 µM) | 2 µg/mL (≈ 3.56 µM) | 16 µg/mL (≈ 28.5 µM) | – | – | – | – |
| O=C(O)[C@@H](Cc1ccccc1)N1C(=O)/C(=C/c2cn(-c3ccccc3)nc2-c2ccc([N+](=O)[O-])cc2)SC1=S | > 64 µg/mL | 1 µg/mL (≈ 1.8 µM) | > 64 µg/mL | 16 µg/mL (≈ 28.7 µM) | 1 µg/mL (≈ 1.8 µM) | 1 µg/mL (≈ 1.8 µM) | 4 µg/mL (≈ 7.19 µM) | 1 µg/mL (≈ 1.8 µM) | 8 | 4 | – | – |
| COc1ccccc1-c1nn(-c2ccccc2)cc1/C=C1\SC(=S)N([C@H](Cc2ccccc2)C(=O)O)C1=O | > 64 µg/mL | 16 µg/mL (≈ 29.5 µM) | > 64 µg/mL | 16 µg/mL (≈ 29.5 µM) | 16 µg/mL (≈ 29.5 µM) | 16 µg/mL (≈ 29.5 µM) | 2 µg/mL (≈ 3.69 µM) | 16 µg/mL (≈ 29.5 µM) | – | – | – | – |
| COc1ccc(-c2nn(-c3ccccc3)cc2/C=C2\SC(=S)N([C@H](Cc3ccccc3)C(=O)O)C2=O)cc1 | > 64 µg/mL | 4 µg/mL (≈ 7.38 µM) | > 64 µg/mL | 16 µg/mL (≈ 29.5 µM) | 4 µg/mL (≈ 7.38 µM) | 4 µg/mL (≈ 7.38 µM) | 4 µg/mL (≈ 7.38 µM) | 8 µg/mL (≈ 14.8 µM) | – | – | – | – |
| O=C(O)[C@@H](Cc1ccccc1)N1C(=O)/C(=C/c2cn(-c3ccccc3)nc2-c2ccccc2Cl)SC1=S | > 64 µg/mL | 2 µg/mL (≈ 3.66 µM) | > 64 µg/mL | 2 µg/mL (≈ 3.66 µM) | 1 µg/mL (≈ 1.83 µM) | 1 µg/mL (≈ 1.83 µM) | 2 µg/mL (≈ 3.66 µM) | 1 µg/mL (≈ 1.83 µM) | 8 | 4 | Non-toxic | 30.2 µg/mL (≈ 55.4 µM) |
| COc1cccc(-c2nn(-c3ccccc3)cc2/C=C2\SC(=S)N([C@H](Cc3ccccc3)C(=O)O)C2=O)c1 | > 64 µg/mL | 16 µg/mL (≈ 29.5 µM) | > 64 µg/mL | 16 µg/mL (≈ 29.5 µM) | 16 µg/mL (≈ 29.5 µM) | 16 µg/mL (≈ 29.5 µM) | 4 µg/mL (≈ 7.38 µM) | 16 µg/mL (≈ 29.5 µM) | – | – | – | – |
| O=C(O)[C@@H](Cc1ccccc1)N1C(=O)/C(=C/c2cn(-c3ccccc3)nc2-c2ccccc2F)SC1=S | > 64 µg/mL | 2 µg/mL (≈ 3.78 µM) | > 64 µg/mL | 16 µg/mL (≈ 30.2 µM) | 4 µg/mL (≈ 7.55 µM) | 4 µg/mL (≈ 7.55 µM) | 4 µg/mL (≈ 7.55 µM) | 4 µg/mL (≈ 7.55 µM) | – | – | – | – |
| CCn1cc(C(=O)O)c(=O)c2cc(F)c(N3CCNCC3)cc21 [NORFLOXACIN] | 16 µg/mL (≈ 50.1 µM) | > 64 µg/mL | 16 µg/mL (≈ 50.1 µM) | 2 µg/mL (≈ 6.26 µM) | 4 µg/mL (≈ 12.5 µM) | 8 µg/mL (≈ 25.1 µM) | 2 µg/mL (≈ 6.26 µM) | > 64 µg/mL | – | – | – | – |
| Cc1onc(-c2ccccc2)c1C(=O)N[C@@H]1C(=O)N2[C@@H]1SC(C)(C)[C@@H]2C(=O)O [OXACILLIN] | > 64 µg/mL | 1 µg/mL (≈ 2.49 µM) | > 64 µg/mL | 1 µg/mL (≈ 2.49 µM) | > 64 µg/mL | > 64 µg/mL | 1 µg/mL (≈ 2.49 µM) | 1 µg/mL (≈ 2.49 µM) | – | – | – | – |
